Laboratory results reported in PMC8828683 (Stem Cell Reports, 2022).

How the values were obtained:
VeroE6 cells = test: Inhibition of cell proliferation; assay type: cell-based, monkey; settings: read-out: IC50 inhibition of proliferation
NTERA-2 ECC [1] = test: Live cells / PCD by FACS of nonpermeabilized cells stained with annexin-V and PI; assay type: cell-based, human; settings: read-out: IC50 Live Cells; NTERA-2 ECC, 4 days
In short: (§1)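 Cells were seeded so that vehicle wells stayed subconfluent, then treated with a range of test compound concentrations for 4 days. Without permeabilization, they were stained with annexin-V-FITC and propidium iodide and analysed by flow cytometry. Double-negative cells (Q3) were scored as live and Q1+Q2 as programmed death. Vehicle was set to 100% viable and 0% dead. Results are the mean of three independent assays with SEM; group averages and ratios are derived from the IC50s.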

GCT27D.C1 ECC = test: Cells with <2N DNA by FACS of permeabilized cells stained with PI; assay type: cell-based, human
In short: (§2)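 Cells were exposed to a range of test compound concentrations alongside vehicle (DMSO) controls. They were then permeabilized, stained with propidium iodide, and DNA content was read by flow cytometry. IC50 is the concentration at which 50% of cells hold <2N DNA, from 3 independent repetitions with SEM. Line averages and differentiated/pluripotent ratios are derived from these IC50s. NTERA-2 was also run as a time course at 5 μM, normalized to vehicle at each time point.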

NTERA-2 ECC [2] = test: Cellular ATP level; assay type: cell-based, human; settings: read-out: IC50 ATP
In short: (§3)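 Cellular ATP was measured with a CellTiter-Glo luminescence viability assay after exposure to a concentration range of test compound. IC50 is the average of three independent assays. Mean IC50s across differentiated or human pluripotent lines, and their ratio, are derived from the per-line values.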

[3] = tested on: Mouse Gmnn(fl/fl);ER-Cre/+ ESCs; test: Cellular DNA content by FACS of permeabilized cells stained with PI; assay type: cell-based
In short: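 Mouse Gmnn(fl/fl);ER-Cre/+ embryonic stem cells were grown with 3 μM test compound (from a 20 mM DMSO stock) or DMSO vehicle for the indicated times. Attached and unattached cells were pooled, permeabilized and stained with propidium iodide. DNA content was measured by flow cytometry, scoring the fraction of cells with <2N DNA.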

SCUi24 iPSC = test: Cells with <2N DNA by FACS of permeabilized cells stained with PI; assay type: cell-based, human; settings: read-out: IC50 DNA (50% of cells with <2N DNA)
In short: as §2

[4] = tested on: H108 normal skin fibroblast; test: Live cells / PCD by FACS of nonpermeabilized cells stained with annexin-V and PI; assay type: cell-based, human; settings: read-out: IC50 Live Cells; H108, 4 days
In short: as §1

[5] = tested on: HBEC normal lung epithelial; test: Cellular ATP level; assay type: cell-based, human; settings: read-out: IC50 ATP
In short: as §3

differentiated cells [6] = test: Inhibition of cell proliferation; assay type: cell-based; settings: read-out: IC50 inhibition of proliferation; insensitive differentiated cells
TERA-2 ECC [7] = test: Cells with <2N DNA by FACS of permeabilized cells stained with PI; assay type: cell-based, human; settings: read-out: IC50 DNA (50% of cells with <2N DNA)
In short: as §2

[8] = tested on: HFF-1 normal skin fibroblast; test: Live cells / PCD by FACS of nonpermeabilized cells stained with annexin-V and PI; assay type: cell-based, human; settings: read-out: IC50 Live Cells; HFF-1
In short: as §1

H1 ESCs = test: Immunoblotting of total cell extracts; assay type: cell-based, human
In short: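 Cells were cultured with 2.5 μM test compound for up to 96 h, and attached plus unattached cells were pooled. Whole-cell RIPA lysates were run on 4–12% Bis-Tris gels, transferred to nitrocellulose and blocked in 5% milk/TBS. Primary antibodies went on overnight at 4°C, followed by infrared secondary antibodies and imager quantitation. Each blot carried untreated U2OS as a shared standard, with Ponceau-S histones for normalization and lighter exposures for quantitation. Adriamycin for 24 h (NTERA-2 1 μM, H108 2 μM) served as a DNA-break control.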

[9] = tested on: HFF-1 normal skin fibroblast; test: Cells with <2N DNA by FACS of permeabilized cells stained with PI; assay type: cell-based, human; settings: read-out: IC50 DNA (50% of cells with <2N DNA); HFF-1
In short: as §2

[10] = tested on: GCT27D.C1 teratocarcinoma xenografts; test: Teratocarcinoma xenograft, daily intraperitoneal injections; assay type: in vivo, mice
In short: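 Six-week-old female […] BALB/c nude mice were injected subcutaneously in the lower right flank with 200 μL of 50% Matrigel holding 2 million NTERA-2 or 5 million GCT27D.C1 cells (eight mice per model). Once tumors were palpable, mice received 40 mg/kg test compound i.p. daily (DMSO solution diluted in sunflower oil to 200 μL) or vehicle. Tumor volume was calculated as length × width² × 0.5 from calipers, TGI was calculated, and body weight was tracked. Tumors were harvested 15 days later.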

[11] = tested on: human pluripotent cells (ESCs, iPSCs, ECCs); test: ATP loss, summary over pluripotent cell lines; assay type: cell-based
In short: as §3

[12] = tested on: HBEC normal lung epithelial; test: Live cells / PCD by FACS of nonpermeabilized cells stained with annexin-V and PI; assay type: cell-based, human; settings: read-out: IC50 Live Cells
In short: as §1

[13] = tested on: HFF-1 normal skin fibroblast; test: Cellular ATP level; assay type: cell-based, human; settings: read-out: IC50 ATP
In short: as §3

differentiated cells [14] = test: DNA loss; assay type: cell-based; settings: read-out: IC50 DNA loss, on average; average over differentiated cells
In short: as §2

TERA-2 ECC [15] = test: Live cells / PCD by FACS of nonpermeabilized cells stained with annexin-V and PI; assay type: cell-based, human; settings: read-out: IC50 Live Cells, 4 days
In short: as §1

WA01/H1 ESC = test: as above; assay type: cell-based, human; settings: read-out: IC50 Live Cells
In short: as §1

Toxicity studies in mice = assay type: in vivo, mouse; settings: doses from 20 to 100 mg/kg body weight
[16] = tested on: human pluripotent cells (ESC, iPSC, ECC lines); test: PCD / live cell loss; assay type: cell-based; settings: ratio of average IC50
In short: as §1

[17] = tested on: H108 normal skin fibroblast; test: Cells with <2N DNA by FACS of permeabilized cells stained with PI; assay type: cell-based, human; settings: read-out: IC50 DNA (50% of cells with <2N DNA)
In short: as §2

NTERA-2 ECC [18] = test: as above; assay type: cell-based, human
In short: as §2

[19] = tested on: VeroE6 normal kidney epithelial; test: as above; assay type: cell-based, monkey; settings: read-out: IC50 DNA (50% of cells with <2N DNA)
In short: as §2

WA09/H9 ESC = test: as above; assay type: cell-based, human
In short: as §2

[20] = ratio differentiated/pluripotent
[21] = H1, 2.5 μM WX8, normalized to histones

In the case of C(=N\Nc1nc(Nc2ccccc2)nc(N2CCOCC2)n1)/c1c[nH]c2ccccc12 [WX8], the IC50 (VeroE6 cells) is reported as 0.45 µM, the IC50 (NTERA-2 ECC [1]) is reported as 1.3 µM and the “Range of sensitivity to WX8-induced cell death (DNA loss), H108/GCT27DC1” value (GCT27D.C1 ECC; [20]) is reported as 700 fold. The IC50 (GCT27D.C1 ECC; read-out: IC50 DNA (50% of cells with <2N DNA), GCT27D.C1 ECC) was 0.2 µM, the IC50 (NTERA-2 ECC [2]) was 0.48 µM and the “Cells with <2N DNA” value ([3]; 3 μM WX8, 72 hr) was over 90%. For the same compound, the “Cells with <2N DNA” value ([3]; 3 μM WX8, within 32 h) was 50%, the IC50 (SCUi24 iPSC) was 1 µM and the IC50 [4] was 50 µM. The IC50 [5] was 6 µM, the IC50 (differentiated cells [6]) was over 100 µM and the IC50 (TERA-2 ECC [7]) was 5 µM. It also gave an IC50 [8] of 75 µM, a CASP3 cleavage (H1 ESCs; H1, 2.5 μM WX8) of under 2% and a PARP cleavage (H1 ESCs; H1, 2.5 μM WX8) of 20%. The “Accumulation of p62 protein” value (H1 ESCs; [21]) was under 2 fold, the “Accumulation of total LC3 protein” value (H1 ESCs; [21]) was 2 fold and the CASP12 cleavage (H1 ESCs; H1, WX8) was under 2%. The “Cleaved CASP7” value (H1 ESCs; H1, WX8) was “not detected”, the IC50 [9] was 50 µM and the “Tumor growth inhibition (TGI)” value ([10]; GCT27D.C1 tumors, 40 mg WX8/kg daily i.p.) was 78%. The “OCT4-, SOX2- and Ki67-stained cells in tumor slices” value ([10]; GCT27D.C1 tumors, 40 mg WX8/kg daily i.p., immunohistochemistry) was “selectively eliminated cells expressing OCT4 or SOX2 protein with no detectable effect on proliferating cells”, the Mouse body weights ([10]; GCT27D.C1 xenograft mice, 40 mg WX8/kg daily i.p.) was “maintained” and the “Effect on teratocarcinoma xenografts” value ([10]; GCT27D.C1 xenografts, intraperitoneal injections of WX8) was “Eliminated stem cells and inhibited tumor growth”. For the same compound, the “Difference in ATP loss, differentiated vs pluripotent cells” value ([11]; ratio of average IC50) was 13 fold, the IC50 ([11]; read-out: IC50 ATP loss, on average, average over human pluripotent cells) was 1.2 µM and the IC50 [12] was 140 µM. The IC50 [13] was 28 µM, the IC50 (differentiated cells [14]) was 67.5 µM and the IC50 (TERA-2 ECC [15]) was 5 µM. For the same compound, the IC50 (WA01/H1 ESC) was 1.9 µM, the “Maximum dose at which no indication of mouse impairment was observed” value (Toxicity studies in mice) was 40 mg/kg and the “Difference in the initiation of PCD, differentiated vs pluripotent cells” value [16] was 35 fold. The IC50 [17] was 140 µM, the “Cells with <2N DNA” value (NTERA-2 ECC [18]; NTERA-2, 5 μM WX8, 96h (4 days)) was over 80% and the IC50 (NTERA-2 ECC [18]; read-out: IC50 DNA (50% of cells with <2N DNA), NTERA-2 ECC) was 3.5 µM. The IC50 [19] was 60 µM, the “Range of sensitivity to WX8-induced cell death (DNA loss), HBEC/H9” value (WA09/H9 ESC; [20]) was 5 fold and the IC50 (WA09/H9 ESC; read-out: IC50 DNA (50% of cells with <2N DNA), WA09/H9 ESC) was 5 µM.
